Experimental data reported in ChEMBL document CHEMBL3124872, “Discovery and early development of TMC647055, a non-nucleoside inhibitor of the hepatitis C virus NS5B polymerase” (J Med Chem, 2014).
pEC50, pIC50, pKd: −log10 of the molar value. Active and inactive are the calls of the source. The calls are words filed in the database; no cut-off is given here.

What was measured:
Hepatitis C virus [1] = assay: Antiviral activity against Hepatitis C virus genotype 1a infected in po dosed human assessed as decrease in HCV RNA level administered bid for 5 days followed by morning dose on day 6; assay type: functional, organism-based; conditions: Hepacivirus hominis; subtype 1a
Summary of the method: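 HCV genotype 1-infected patients received oral b.i.d. doses of 500 mg or 1000 mg in a hydroxypropyl-β-cyclodextrin vehicle for 5 days, plus a morning dose on day 6. The read-out was the median maximum decrease in HCV RNA from baseline in GT1a patients with data up to Day 6.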

Homo sapiens [2] = assay: Drug metabolism in human assessed as CYP3A4-induced 4-beta-hydroxycholesterol level at 300 to 1250 mg, po bid for 5 days followed by morning dose on day 6; assay type: ADME, organism-based; conditions: in vivo, 120 h
Summary of the method: (§1)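 Healthy volunteers given oral b.i.d. doses of 300, 1000 or 1250 mg for 5 days plus a morning dose on day 6, in hydroxypropyl-β-cyclodextrin vehicle; adverse events, laboratory parameters, vital signs, food consumption, appetite, ECG and plasma 4-β-hydroxycholesterol (CYP3A4 induction marker) monitored.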

Homo sapiens [3] = assay: Toxicity in HCV genotype 1-infected patient assessed as effect on vital signs at 500 to 1000 mg, po bid for 5 days followed by morning dose on day 6; assay type: organism-based; conditions: in vivo, 120 h
Summary of the method: (§2)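 HCV genotype 1-infected patients given oral b.i.d. doses of 500 or 1000 mg for 5 days plus a morning dose on day 6, in hydroxypropyl-β-cyclodextrin vehicle; adverse events with grading, laboratory parameters, vital signs, food consumption, appetite and ECG monitored.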

Homo sapiens [4] = assay: Toxicity in human assessed as effect on laboratory parameters at 300 to 1250 mg, po bid for 5 days followed by morning dose on day 6; assay type: organism-based; conditions: in vivo, 120 h; summary of the method: as §1
Homo sapiens [5] = assay: Toxicity in HCV genotype 1-infected patient assessed as grade-4 adverse events at 500 to 1000 mg, po bid for 5 days followed by morning dose on day 6; assay type: organism-based; conditions: in vivo, 120 h; summary of the method: as §2
Homo sapiens [6] = assay: Toxicity in human assessed as grade-4 adverse events at 300 to 1250 mg, po bid for 5 days followed by morning dose on day 6; assay type: organism-based; conditions: in vivo, 120 h
Summary of the method: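 Oral b.i.d. dosing for 5 days plus a single morning dose on day 6, in a hydroxypropyl-β-cyclodextrin vehicle. Healthy volunteers received 300, 1000 or 1250 mg; HCV genotype 1-infected patients received 500 or 1000 mg. Monitoring covered adverse events graded by severity, laboratory parameters, vital signs, food consumption, appetite and ECG.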

Homo sapiens [7] = assay: Toxicity in HCV genotype 1-infected patient assessed as grade-3 adverse events at 500 to 1000 mg, po bid for 5 days followed by morning dose on day 6; assay type: organism-based; conditions: in vivo, 120 h; summary of the method: as §2
Homo sapiens [8] = assay: Toxicity in HCV genotype 1-infected patient assessed as gastrointestinal side-effects at 500 to 1000 mg, po bid for 5 days followed by morning dose on day 6; assay type: organism-based; conditions: in vivo, 120 h; summary of the method: as §2
Hepatitis C virus [9] = assay: Antiviral activity against Hepatitis C virus genotype 1b infected in human HuH7 assessed as rebound of replicon RNA at 3.75 uM preincubated for 2 weeks followed by 3 week rebound phase by RT-PCR analysis; assay type: functional, organism-based; conditions: Hepacivirus hominis, Huh-7
Summary of the method: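 Clearance-and-rebound test in Huh7-Luc genotype 1b replicon cells. Cells were incubated with inhibitor (3.75 μM alone) for 14 days, then held for a 3-week rebound phase without inhibitor. Replicon RNA was followed for clearance and rebound.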

Hepatitis C virus [10] = assay: Antiviral activity against Hepatitis C virus harboring […] Y93H mutant infected in human HuH7 by luciferase reporter gene assay; assay type: functional, organism-based; conditions: Hepacivirus hominis; Huh-7
Hepatitis C virus [11] = assay: Antiviral activity against Hepatitis C virus harboring NS5B S96T mutant infected in human HuH7 by luciferase reporter gene assay; assay type: functional, organism-based; conditions: Hepacivirus hominis; Huh-7
Hepatitis C virus [12] = assay: Antiviral activity against Hepatitis C virus harboring NS5B M414T mutant infected in human HuH7 by luciferase reporter gene assay; assay type: functional, organism-based; conditions: Hepacivirus hominis; Huh-7
Hepatitis C virus [13] = assay: Antiviral activity against Hepatitis C virus genotype 1b harboring NS5B NNI-1 site P495L mutant infected in human HuH7 by luciferase reporter gene assay relative to wild-type HCV genotype 1b; assay type: functional, Hepacivirus hominis, Huh-7
[14] = Selectivity ratio of EC50 for Hepatitis C virus genotype 2a to EC50 for wild-type Hepatitis C virus Con 1b; assay type: functional
Summary of the method: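 Transient replicon assay using chimeric replicons carrying NS5B from genotype 2a or 2b patient isolates. EC50 was compared with that against the genotype 1b replicon.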

Hepatitis C virus [15] = assay: Antiviral activity against Hepatitis C virus genotype 4a infected in human HuH7 by transient replicon assay; assay type: functional, organism-based, Hepacivirus hominis; conditions: Huh-7
Summary of the method: (§3)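 Transient replicon assay using chimeric replicons whose NS5B region is derived from patient isolates of the stated genotype.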

Hepatitis C virus [16] = assay: Antiviral activity against Hepatitis C virus genotype 1b infected in human HuH7 by transient replicon assay; assay type: functional, organism-based, Hepacivirus hominis; conditions: Huh-7; summary of the method: as §3
[17] = Binding affinity to Hepatitis C virus genotype 3a NS5B by surface plasmon resonance analysis; set-up: species or system Hepatitis C virus subtype 3a
Summary of the method: (§4)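 Surface plasmon resonance binding to NS5B polymerase of the stated genotype; association and dissociation rate constants measured, from which Kd and residence half-life were derived; median Kd reported.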

[18] = Binding affinity to Hepatitis C virus genotype 2b NS5B by surface plasmon resonance analysis; set-up: species or system Hepatitis C virus subtype 2b; summary of the method: as §4
[19] = Binding affinity to Hepatitis C virus genotype 1b NS5B by surface plasmon resonance analysis; set-up: species or system Hepatitis C virus subtype 1b; summary of the method: as §4
[20] = Binding affinity to Hepatitis C virus genotype 1a NS5B by surface plasmon resonance analysis; set-up: species or system Hepatitis C virus subtype 1a; summary of the method: as §4
[21] = Binding affinity to Hepatitis C virus Con 1b wild-type NS5B by surface plasmon resonance analysis; set-up: species or system Hepatitis C virus (isolate Con1); summary of the method: as §4
[22] = Cytotoxicity against human HepG2 cells after 3 days by resazurin-based fluorescence analysis; assay type: cell-based
[23] = Cytotoxicity against HEK293T cells after 3 days by resazurin-based fluorescence analysis; assay type: cell-based, HEK-293T; conditions: human
[24] = Cytotoxicity against human MRC5 cells after 3 days by resazurin-based fluorescence analysis; assay type: cell-based
Hepatitis C virus [25] = assay: Antiviral activity against Hepatitis C virus genotype 1a infected in human HuH7-SG cells after 3 days by RT-PCR analysis; assay type: functional, organism-based, Hepacivirus hominis; conditions: subtype 1a, Huh-7, 72 h
Plasma = assay: Fraction unbound in human plasma; assay type: ADME, cell-free
[26] = Binding affinity to His6-tagged Hepatitis C virus Con 1b NS5B delta21 RNA dependent RNA polymerase expressed in Escherichia coli Rosetta 2 (DE3) by surface plasmon resonance analysis; set-up: species or system Hepatitis C virus (isolate Con1); summary of the method: as §4
[27] = Cytotoxicity against human MT4 cells; assay type: cell-based
[28] = Cytotoxicity against human HuH7 cells; assay type: cell-based, Huh-7
[29] = Toxicity in rat after 5 days; assay type: organism-based; conditions: in vivo
Hepatitis C virus [30] = assay: Antiviral activity against Hepatitis C virus genotype 1b infected in human assessed as reduction in plasma HCV RNA level administered for 10 days measured on day 11; assay type: functional, organism-based; conditions: Hepacivirus hominis
Summary of the method: (§5)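 HCV genotype 1a- and 1b-infected patients received oral 1000 mg b.i.d. together with an NS3/4A protease inhibitor at 150 mg q.d. for 10 days. The read-out was the median decrease in plasma HCV RNA (log10 IU/mL) at day 11.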

Hepatitis C virus [31] = assay: Antiviral activity against Hepatitis C virus genotype 1a infected in human assessed as reduction in plasma HCV RNA level administered for 10 days measured on day 11; assay type: functional, organism-based; conditions: Hepacivirus hominis, subtype 1a; summary of the method: as §5
[32] = tested on: Hepatitis C virus subtype 1b
[33] = Inhibition of His6-tagged Hepatitis C virus Con 1b NS5B delta21 RNA dependent RNA polymerase expressed in Escherichia coli Rosetta 2 (DE3) after 2 hrs by primer-dependent transcription assay in presence of 5'-biotinylated rG13 primer

## COc1ccc2c(c1)C=C1Cn3c-2c(C2CCCCC2)c2ccc(cc23)C(=O)NS(=O)(=O)N(C)CCOCCN(C)C1=O [TMC-647055]
Hepatitis C virus [1]
  Activity: Dose-dependent effect
Homo sapiens [2]
  Drug metabolism: Active
Homo sapiens [3]
  Activity: Non-toxic
Homo sapiens [4]
  Activity: Non-toxic
Homo sapiens [5]
  Activity: Non-toxic
Homo sapiens [6]
  Activity: Non-toxic
Homo sapiens [7]
  Activity: Non-toxic
Homo sapiens [8]
  Activity: Toxic
Hepatitis C virus [9]
  Activity: inactive
Hepatitis C virus [10]
  Activity: Active
Hepatitis C virus [11]
  Activity: Active
Hepatitis C virus [12]
  Activity: Active
Hepatitis C virus [13]
  fold change (FC): 371
[14]
  Ratio EC50: >200
Hepatitis C virus [15]
  pEC50: 7.01
Hepatitis C virus [16]
  pEC50: 7.57
[17]
  pKd: 8.21
[18]
  pKd: 6.06
[19]
  pKd: 8.41
[20]
  pKd: 8.14
[21]
  pKd: 8.39
[22]
  CC50 at 72 h: > 50000 nM
[23]
  CC50 at 72 h: > 50000 nM
[24]
  CC50 at 72 h: > 50000 nM
Hepatitis C virus [25]
  pEC50: 6.78
Plasma
  Fu: 0.3%
[26]
  pKd: 8.39
[27]
  CC50: 28900 nM
[28]
  CC50: 42100 nM
[29]
  NOAEL at 120 h: ≤ 1000 mg/kg/day
Hepatitis C virus [30]
  Activity: Active
Hepatitis C virus [31]
  Activity: Active
[32]
  T1/2: 2.17 h
[33]
  pIC50: 7.47
